Consider 41 compounds from BindingDB's records for doi:10.1021/jm030913e (Ucb Pharma, 2004).

By IC50 is commonly meant the concentration needed to halve the response being measured. Lower therefore signals greater potency.

This assay addresses Synaptic vesicle glycoprotein 2A (Rattus norvegicus, UniProt Q02563). Kind of assay: In vitro inhibitory activity against [3H](2S)-2-[4-(3-azidophenyl)-2-oxopyrrolidin-1-yl]butanamide binding to levetiracetam binding site. The method, boiled down: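 Rat cerebral cortex membranes (male Sprague-Dawley, 200–250 g), homogenised in Tris-HCl/sucrose at 4 °C, washed, preincubated 15 min at 37 °C. Binding: 4 °C for 120 min in 50 mmol/L Tris-HCl pH 7.4 with 2 mmol/L MgCl2, 1–2 × 10^-9 mol/L tritiated azidophenyl radioligand, rising test concentrations. Nonspecific binding with 10^-3 mol/L levetiracetam. Rapid filtration, scintillation counting. pIC50 is the mean of two independent determinations.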

Chain of Synaptic vesicle glycoprotein 2A (Q02563 whole entry): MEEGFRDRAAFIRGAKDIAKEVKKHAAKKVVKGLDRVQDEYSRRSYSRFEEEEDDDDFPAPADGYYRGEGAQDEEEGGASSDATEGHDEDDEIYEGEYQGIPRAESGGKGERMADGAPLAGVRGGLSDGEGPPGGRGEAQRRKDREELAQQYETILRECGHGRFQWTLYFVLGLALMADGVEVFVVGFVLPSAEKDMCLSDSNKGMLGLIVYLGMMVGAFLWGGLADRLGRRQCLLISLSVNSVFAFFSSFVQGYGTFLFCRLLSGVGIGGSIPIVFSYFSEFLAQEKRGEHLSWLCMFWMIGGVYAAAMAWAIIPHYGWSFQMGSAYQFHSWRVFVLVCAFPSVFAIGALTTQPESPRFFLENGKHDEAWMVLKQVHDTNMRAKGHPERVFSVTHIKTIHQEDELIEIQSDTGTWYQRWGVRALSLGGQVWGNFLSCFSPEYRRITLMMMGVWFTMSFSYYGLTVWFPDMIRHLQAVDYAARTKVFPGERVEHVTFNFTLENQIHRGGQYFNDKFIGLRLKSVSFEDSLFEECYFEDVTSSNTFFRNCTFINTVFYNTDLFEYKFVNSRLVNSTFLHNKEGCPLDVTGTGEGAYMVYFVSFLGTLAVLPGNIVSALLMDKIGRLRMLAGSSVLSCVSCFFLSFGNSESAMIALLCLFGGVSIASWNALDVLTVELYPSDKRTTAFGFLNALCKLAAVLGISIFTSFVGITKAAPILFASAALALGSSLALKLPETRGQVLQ

For the compound `CCC(C(N)=O)N1CC(C(C)C)CC1=O` (stereo unspecified), the IC50 came out at 3.98 µM.

For `CC[C@@H](C(N)=O)N1C[C@H](CF)CC1=O`, the IC50 was 1.25 µM. Under `CC[C@@H](C(N)=O)N1CCC(C)C1=O` (stereo partly specified) stands 19.9 µM; under `CCC(C(N)=O)N1CC(Cc2ccccc2)CC1=O` (stereo unspecified), 2.51 µM; under `CCCCN(C(=O)CC)[C@@H](CC)C(N)=O`, 9.99 µM.

`CCC[C@@H]1CC(=O)N([C@@H](CC)C(N)=O)C1` [UCB-34714] displayed an IC50 of 0.1 µM.

Regarding `CC[C@@H](C(N)=O)N(C)C(C)=O`, the IC50 was determined as 15.8 µM.

In turn, `CC[C@@H](C(N)=O)N1C[C@H](C)CC1=O` showed an IC50 of 1.25 µM. Regarding `CCCCCCCN(C(=O)Cc1ccc(OC)cc1)C(CC)C(N)=O` (stereo unspecified), the IC50 amounted to 2.51 µM. In turn, `CCC1CC(=O)N([C@@H](CC)C(N)=O)C1` (stereo partly specified) displayed an IC50 of 1.25 µM. In the case of `CCCCCC1CC(=O)N(C(CC)C(N)=O)C1` (stereo unspecified), the IC50 was 1.25 µM. Turning to `CCCCCCCCN(C(=O)CC)C(CC)C(N)=O` (stereo unspecified), the IC50 was 3.98 µM. Under `CCCCCCCCN(C(=O)Cc1ccc(Cl)cc1)C(CC)C(N)=O` (stereo unspecified) stands 1.99 µM; under `CCCC1(C)CC(=O)N([C@@H](CC)C(N)=O)C1` (stereo partly specified), 0.398 µM; under `CC[C@@H](C(N)=O)N1CC(CC(C)(C)C)CC1=O` (stereo partly specified), 0.794 µM.

Compound `CCCCC1CC(=O)N(C(CC)C(N)=O)C1` (stereo unspecified) showed an IC50 of 0.398 µM. For `CC[C@@H](C(N)=O)N1C[C@H](CO[N+](=O)[O-])CC1=O`, the IC50 was found to be 0.1 µM.

`CC[C@@H](C(N)=O)N1C[C@H](CN=[N+]=[N-])CC1=O` showed an IC50 of 0.0794 µM. As for `CCCCCN(C(=O)CC)C(CC)C(N)=O` (stereo unspecified), the IC50 came out at 1.99 µM. The compound `CC[C@H](C(N)=O)N1CCCC1=O` [Levitiracetam] had an IC50 of less than 999 µM. The compound `CC[C@@H](C(N)=O)N1C[C@H](CBr)CC1=O` yielded a half-maximal inhibitory concentration (IC50) of 0.251 µM. `C[C@@H](C(N)=O)N1CCCC1=O`: the IC50 is 3.16 µM. In the case of `CC[C@@H](C(=O)NO)N1CCCC1=O`, the IC50 turned out to be 1.99 µM.

Compound `CC[C@@H](C(N)=O)N1CC(CC2CC2)CC1=O` (stereo partly specified) displayed an IC50 of 0.125 µM. For `CCC(C(=O)N(C)O)N1CCCC1=O` (stereo unspecified), the IC50 worked out at 19.9 µM.

In turn, `CC[C@@H](C(N)=O)N1C[C@H](CCl)CC1=O` had an IC50 of 0.199 µM. As to `CCC[C@@H](C(N)=O)N1CCCC1=O`, the IC50 worked out at 5.01 µM. In the case of `CC[C@@H](C(=O)NC)N1CCCC1=O` it was 12.5 µM. Turning to `CC[C@@H](C(N)=O)N1CC(NC(=O)OC)CC1=O` (stereo partly specified), the IC50 was 1.58 µM. `CCC[C@H]1CC(=O)N([C@@H](CC)C(N)=O)C1`: the IC50 amounted to 0.251 µM. Under `CCC(C(=O)NN)N1CCCC1=O` (stereo unspecified) stands 6.3 µM; under `CCC[C@H](C(N)=O)N1CCCC1=O`, 999 µM; under `CC[C@@H](C(N)=O)N1CCCC1=O` [UCB-22059], 0.794 µM. `CC[C@@H](C(N)=O)N1C[C@H](CI)CC1=O` yielded an IC50 of 0.158 µM. Regarding `CC[C@@H](C(N)=O)N1C[C@H](CSC)CC1=O`, the IC50 came to 0.125 µM. In turn, `CCC(C(N)=O)N1C(=O)CCC1(C)C` (stereo unspecified) had an IC50 of 63 µM. In turn, `CC[C@@H](C(=N)N)N1CCCC1=O` showed an IC50 of 12.5 µM. Under `CC[C@@H](C(N)=O)N1C(=O)CCC1C` (stereo partly specified) stands 2.51 µM. For the compound `CCC(C(N)=O)N1CC(COC)CC1=O` (stereo unspecified), the IC50 came out at 1.58 µM. Compound `CC(C)C(C(N)=O)N1CCCC1=O` (stereo unspecified) gave an IC50 of 19.9 µM. As for `NC(=O)CN1CCCC1=O` [2-(2-oxopyrrolidin-1-yl)acetamide], the IC50 was 39.8 µM.
